From publication PMC10975593 (ACS Omega, 2024)
pIC50: −log10 of the molar value. Where two headings read alike, the source gives them in different places.

Assays:
Escherichia coli = experiment: Disc diffusion antimicrobial test; assay type: cell-based; conditions: Escherichia coli, 24 h, read-out: zone of inhibition (diameter of inhibition)
In short: (§1)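 Disc diffusion on nutrient agar, test compound at 100 μg/mL with DMSO as solvent. Plates incubated at 37 °C for 24 h after inoculation, then zone of inhibition measured and compared with standards. Controls were DMSO, amoxicillin, ciprofloxacin and tetracycline.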

SF-539 = experiment: NCI 60-cell line screen; assay type: cell-based, human
In short: (§2)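 Test compounds were submitted to the National Cancer Institute and run under NCI's standard 60-cell-line protocols. Read-outs were taken from percent-growth versus log-concentration curves.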

HT29 = experiment: NCI 60-cell line screen; assay type: cell-based, human
MOLT-4 = experiment: NCI 60-cell line screen; assay type: cell-based, human
BT-549 = experiment: NCI 60-cell line screen; assay type: cell-based, human
HOP-62 = experiment: NCI 60-cell line screen; assay type: cell-based, human
OVCAR-3 = experiment: NCI 60-cell line screen; assay type: cell-based, human
HOP-92 = experiment: NCI 60-cell line screen; assay type: cell-based, human
A549 cancer cell line = experiment: MTT assay; assay type: cell-based; conditions: Homo sapiens, A549, 72 h
In short: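 A549 in DMEM and MCF-7 in RPMI, each with 10% heat-inactivated FBS, 1% penicillin/streptomycin and 2 mmol/L glutamine at 37 °C, 5% CO2. Seeded at 2000 (A549) or 10,000 (MCF-7) cells/well and attached 24 h. Then 72 h with test compound at varying concentrations. MTT (5 mg/mL stock) added for 4 h at 37 °C, formazan dissolved in DMSO, absorbance read at 450/540 nm. Triplicates in three separate experiments.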

A498 = experiment: NCI 60-cell line screen; assay type: cell-based, human
SNB-19 = experiment: NCI 60-cell line screen; assay type: cell-based, human
In short: as §2

PI3Kγ enzyme = PI3Kγ enzyme (Homo sapiens, UniProt P48736); experiment: Adapta universal kinase assay, anti-PI3Kγ activity; assay type: biochemical
In short: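 Adapta ADP-detection TR-FRET immunoassay with test compound at 100 μM. The kinase reaction runs 60 min. It is then stopped by a detection solution of EDTA, europium-labelled anti-ADP antibody and Alexa Fluor 647-labelled ADP tracer. ADP formed displaces the tracer and lowers the TR-FRET signal. ADP formation is calculated from the emission ratio.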

SW-620 = experiment: NCI 60-cell line screen; assay type: cell-based, human
In short: as §2

HL-60(TB) = conditions: leukemia
UACC-257 = experiment: NCI 60-cell line screen; assay type: cell-based, human
In short: as §2

NCI-H522 = experiment: NCI 60-cell line screen; assay type: cell-based, human
Staphylococcus aureus = experiment: Disc diffusion antimicrobial test; assay type: cell-based; conditions: Staphylococcus aureus, 24 h, read-out: zone of inhibition (diameter of inhibition)
In short: as §1

OVCAR-8 = experiment: NCI 60-cell line screen; assay type: cell-based, human
In short: as §2

OVCAR-5 = experiment: NCI 60-cell line screen; assay type: cell-based, human
In short: as §2

K-562 = experiment: NCI 60-cell line screen; assay type: cell-based, human
MALME-3M = experiment: NCI 60-cell line screen; assay type: cell-based, human
MDA-MB-435 = experiment: NCI 60-cell line screen; assay type: cell-based, human
M14 = experiment: NCI 60-cell line screen; assay type: cell-based, human

PI3Kγ enzyme, sequence (P48736 whole entry): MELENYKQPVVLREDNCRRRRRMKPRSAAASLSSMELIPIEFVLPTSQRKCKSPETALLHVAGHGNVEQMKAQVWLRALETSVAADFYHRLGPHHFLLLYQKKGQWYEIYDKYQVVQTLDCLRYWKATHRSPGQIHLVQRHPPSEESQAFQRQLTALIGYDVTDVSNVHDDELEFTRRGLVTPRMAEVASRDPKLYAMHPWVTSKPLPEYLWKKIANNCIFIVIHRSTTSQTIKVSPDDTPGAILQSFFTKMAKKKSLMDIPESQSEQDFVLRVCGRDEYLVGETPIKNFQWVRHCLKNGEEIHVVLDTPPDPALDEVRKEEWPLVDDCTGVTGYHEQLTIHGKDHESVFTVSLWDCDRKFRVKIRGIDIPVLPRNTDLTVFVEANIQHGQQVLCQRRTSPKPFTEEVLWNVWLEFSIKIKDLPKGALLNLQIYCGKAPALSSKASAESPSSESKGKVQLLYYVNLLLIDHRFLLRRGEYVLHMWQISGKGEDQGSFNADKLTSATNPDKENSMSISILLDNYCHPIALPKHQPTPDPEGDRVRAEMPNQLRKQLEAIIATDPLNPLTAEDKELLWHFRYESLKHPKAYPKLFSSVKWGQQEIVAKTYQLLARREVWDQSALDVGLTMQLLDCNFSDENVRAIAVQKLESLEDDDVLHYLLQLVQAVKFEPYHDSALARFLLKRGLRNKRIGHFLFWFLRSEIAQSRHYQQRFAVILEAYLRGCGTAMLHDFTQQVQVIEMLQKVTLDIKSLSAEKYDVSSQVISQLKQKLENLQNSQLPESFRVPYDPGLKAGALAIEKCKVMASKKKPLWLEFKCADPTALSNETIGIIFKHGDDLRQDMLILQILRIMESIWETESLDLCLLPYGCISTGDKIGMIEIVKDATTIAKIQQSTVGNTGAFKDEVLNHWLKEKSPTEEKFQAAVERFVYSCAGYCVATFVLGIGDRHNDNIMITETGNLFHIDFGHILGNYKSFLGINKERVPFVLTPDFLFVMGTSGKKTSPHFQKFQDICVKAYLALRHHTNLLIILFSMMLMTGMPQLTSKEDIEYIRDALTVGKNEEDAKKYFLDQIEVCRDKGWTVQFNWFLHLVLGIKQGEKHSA

Question: `O=C(CNc1ccc([N+](=O)[O-])cc1)Nc1nc2ccccc2s1` [OMS5, N-(1,3-benzothiazol-2-yl)-2-(4-nitroanilino)acetamide] was tested. Which zone of inhibition at 100 µg/mL (Escherichia coli) did it give?
Answer: The zone of inhibition at 100 µg/mL was 0 mm.

Question: What about the GI50 (SF-539; Homo sapiens, SF-539) of the same molecule?
Answer: The GI50 was 500 nM.

Question: What about the pIC50 (SF-539; Homo sapiens, SF-539) of the same molecule?
Answer: The pIC50 was 5.85.

Question: And the CC50 (SF-539; Homo sapiens, SF-539, read-out: LC50)?
Answer: Its CC50 is 6500 nM.

Question: What about the TGI (SF-539; SF-539, CNS cancer) of the same molecule?
Answer: The TGI was 2100 nM.

Question: And the TGI (HT29; HT29, colon cancer)?
Answer: Its TGI is 2100 nM.

Question: And the GI50 (HT29; Homo sapiens, HT-29)?
Answer: Its GI50 is 500 nM.

Question: And the pIC50 (HT29; Homo sapiens, HT-29)?
Answer: The pIC50 was 6.15.

Question: What about the CC50 (HT29; Homo sapiens, HT-29, read-out: LC50) of the same molecule?
Answer: Its CC50 is 8100 nM.

Question: And the GI50 (MOLT-4; Homo sapiens, MOLT-4)?
Answer: Its GI50 is 400 nM.

Question: And the pIC50 (MOLT-4; Homo sapiens, MOLT-4)?
Answer: The pIC50 was 6.22.

Question: And the CC50 (MOLT-4; Homo sapiens, MOLT-4, read-out: LC50)?
Answer: Its CC50 is greater than 100000 nM.

Question: And the TGI (MOLT-4; MOLT-4, leukemia)?
Answer: Its TGI is 12000 nM.

Question: What about the TGI (BT-549; BT-549, breast cancer) of the same molecule?
Answer: The TGI was 6500 nM.

Question: What about the GI50 (BT-549; Homo sapiens, BT-549) of the same molecule?
Answer: Its GI50 is 2000 nM.

Question: What about the pIC50 (BT-549; Homo sapiens, BT-549) of the same molecule?
Answer: Its pIC50 is 5.27.

Question: What about the CC50 (BT-549; Homo sapiens, BT-549, read-out: LC50) of the same molecule?
Answer: Its CC50 is 27500 nM.

Question: And the TGI (HOP-62; HOP-62, non-small cell lung cancer)?
Answer: Its TGI is 4900 nM.

Question: And the GI50 (HOP-62; Homo sapiens, HOP-62)?
Answer: The GI50 was 1200 nM.

Question: And the pIC50 (HOP-62; Homo sapiens, HOP-62)?
Answer: The pIC50 was 5.52.

Question: What about the CC50 (HOP-62; Homo sapiens, HOP-62, read-out: LC50) of the same molecule?
Answer: The CC50 was 25100 nM.

Question: What about the GI50 (OVCAR-3; Homo sapiens, OVCAR-3) of the same molecule?
Answer: Its GI50 is 1900 nM.

Question: What about the pIC50 (OVCAR-3; Homo sapiens, OVCAR-3) of the same molecule?
Answer: Its pIC50 is 5.40.

Question: And the CC50 (OVCAR-3; Homo sapiens, OVCAR-3, read-out: LC50)?
Answer: The CC50 was greater than 100000 nM.

Question: And the TGI (OVCAR-3; OVCAR-3, ovarian cancer)?
Answer: Its TGI is 9100 nM.

Question: And the TGI (HOP-92; HOP-92, non-small cell lung cancer)?
Answer: Its TGI is 10000 nM.

Question: And the GI50 (HOP-92; Homo sapiens, HOP-92)?
Answer: Its GI50 is 2300 nM.

Question: What about the pIC50 (HOP-92; Homo sapiens, HOP-92) of the same molecule?
Answer: The pIC50 was 4.92.

Question: What about the CC50 (HOP-92; Homo sapiens, HOP-92, read-out: LC50) of the same molecule?
Answer: The CC50 was 63100 nM.

Question: What about the pIC50 (A549 cancer cell line) of the same molecule?
Answer: The pIC50 was 4.21.

Question: And the inhibition at 100 µM (A549 cancer cell line; read-out: experimental % of inhibition on A549 cancer cell line)?
Answer: Its inhibition at 100 µM is 64.2%.

Question: What about the TGI (A498; A498, renal cancer) of the same molecule?
Answer: Its TGI is 6500 nM.

Question: What about the GI50 (A498; Homo sapiens, A498) of the same molecule?
Answer: Its GI50 is 1400 nM.

Question: What about the pIC50 (A498; Homo sapiens, A498) of the same molecule?
Answer: The pIC50 was 5.14.

Question: And the CC50 (A498; Homo sapiens, A498, read-out: LC50)?
Answer: Its CC50 is 28800 nM.

Question: What about the GI50 (SNB-19; Homo sapiens, SNB-19) of the same molecule?
Answer: Its GI50 is 1000 nM.

Question: And the pIC50 (SNB-19; Homo sapiens, SNB-19)?
Answer: The pIC50 was 5.59.

Question: And the CC50 (SNB-19; Homo sapiens, SNB-19, read-out: LC50)?
Answer: The CC50 was 95500 nM.

Question: And the TGI (SNB-19; SNB-19, CNS cancer)?
Answer: The TGI was 10000 nM.

Question: And the inhibition at 100 µM (PI3Kγ enzyme; read-out: % of inhibition (mean) against PI3Kγ enzyme)?
Answer: Its inhibition at 100 µM is 0%.

Question: And the inhibition at 100 µM (PI3Kγ enzyme; read-out: % of inhibition against PI3Kγ enzyme, point 1)?
Answer: The inhibition at 100 µM was 0%.

Question: What about the inhibition at 100 µM (PI3Kγ enzyme; read-out: % of inhibition against PI3Kγ enzyme, point 2) of the same molecule?
Answer: The inhibition at 100 µM was 0%.

Question: What about the GI50 (SW-620; Homo sapiens, SW-620) of the same molecule?
Answer: The GI50 was 500 nM.

Question: What about the pIC50 (SW-620; Homo sapiens, SW-620) of the same molecule?
Answer: The pIC50 was 6.15.

Question: What about the CC50 (SW-620; Homo sapiens, SW-620, read-out: LC50) of the same molecule?
Answer: Its CC50 is 43700 nM.

Question: And the TGI (SW-620; SW-620, colon cancer)?
Answer: The TGI was 7200 nM.

Question: And the TGI (HL-60(TB))?
Answer: The TGI was 14000 nM.

Question: And the GI50 (UACC-257; Homo sapiens, UACC-257)?
Answer: The GI50 was 1300 nM.

Question: And the pIC50 (UACC-257; Homo sapiens, UACC-257)?
Answer: The pIC50 was 5.60.

Question: And the CC50 (UACC-257; Homo sapiens, UACC-257, read-out: LC50)?
Answer: Its CC50 is 6300 nM.

Question: And the TGI (UACC-257; UACC-257, melanoma)?
Answer: Its TGI is 2800 nM.

Question: What about the GI50 (NCI-H522; Homo sapiens, NCI-H522) of the same molecule?
Answer: The GI50 was 700 nM.

Question: And the pIC50 (NCI-H522; Homo sapiens, NCI-H522)?
Answer: Its pIC50 is 5.68.

Question: And the CC50 (NCI-H522; Homo sapiens, NCI-H522, read-out: LC50)?
Answer: Its CC50 is 6300 nM.

Question: And the TGI (NCI-H522; NCI-H522, non-small cell lung cancer)?
Answer: The TGI was 2300 nM.

Question: And the zone of inhibition at 100 µg/mL (Staphylococcus aureus)?
Answer: The zone of inhibition at 100 µg/mL was 0 mm.

Question: What about the GI50 (OVCAR-8; Homo sapiens, OVCAR-8) of the same molecule?
Answer: The GI50 was 600 nM.

Question: What about the pIC50 (OVCAR-8; Homo sapiens, OVCAR-8) of the same molecule?
Answer: The pIC50 was 6.05.

Question: What about the CC50 (OVCAR-8; Homo sapiens, OVCAR-8, read-out: LC50) of the same molecule?
Answer: The CC50 was greater than 100000 nM.

Question: And the TGI (OVCAR-8; OVCAR-8, ovarian cancer)?
Answer: The TGI was 22000 nM.

Question: What about the GI50 (OVCAR-5; Homo sapiens, OVCAR-5) of the same molecule?
Answer: Its GI50 is 1000 nM.

Question: And the pIC50 (OVCAR-5; Homo sapiens, OVCAR-5)?
Answer: Its pIC50 is 5.60.

Question: And the CC50 (OVCAR-5; Homo sapiens, OVCAR-5, read-out: LC50)?
Answer: Its CC50 is 46800 nM.

Question: And the TGI (OVCAR-5; OVCAR-5, ovarian cancer)?
Answer: Its TGI is 5400 nM.

Question: What about the GI50 (K-562; Homo sapiens, K562) of the same molecule?
Answer: Its GI50 is 500 nM.

Question: What about the pIC50 (K-562; Homo sapiens, K562) of the same molecule?
Answer: Its pIC50 is 6.22.

Question: And the CC50 (K-562; Homo sapiens, K562, read-out: LC50)?
Answer: Its CC50 is greater than 100000 nM.

Question: And the TGI (K-562; K-562, leukemia)?
Answer: Its TGI is 100000 nM.

Question: And the GI50 (MALME-3M; Homo sapiens, Malme-3M)?
Answer: Its GI50 is 1100 nM.

Question: What about the pIC50 (MALME-3M; Homo sapiens, Malme-3M) of the same molecule?
Answer: The pIC50 was 5.68.

Question: What about the CC50 (MALME-3M; Homo sapiens, Malme-3M, read-out: LC50) of the same molecule?
Answer: Its CC50 is 5000 nM.

Question: And the TGI (MALME-3M; MALME-3M, melanoma)?
Answer: The TGI was 2300 nM.

Question: And the GI50 (MDA-MB-435; Homo sapiens, MDA-MB-435)?
Answer: Its GI50 is 700 nM.

Question: And the pIC50 (MDA-MB-435; Homo sapiens, MDA-MB-435)?
Answer: The pIC50 was 5.89.

Question: What about the CC50 (MDA-MB-435; Homo sapiens, MDA-MB-435, read-out: LC50) of the same molecule?
Answer: Its CC50 is 4800 nM.

Question: And the TGI (MDA-MB-435; MDA-MB-435, melanoma)?
Answer: Its TGI is 2000 nM.

Question: And the GI50 (M14; Homo sapiens, M14)?
Answer: The GI50 was 900 nM.

Question: What about the pIC50 (M14; Homo sapiens, M14) of the same molecule?
Answer: Its pIC50 is 5.85.

Question: And the CC50 (M14; Homo sapiens, M14, read-out: LC50)?
Answer: The CC50 was 6500 nM.

Question: And the TGI (M14; M14, melanoma)?
Answer: Its TGI is 2500 nM.
